{
  "source": "ChEMBL document CHEMBL4396889",
  "about": "“From Inhibition to Degradation: Targeting the Antiapoptotic Protein Myeloid Cell Leukemia 1 (MCL1)” (J Med Chem, 2019)",
  "key": {"[1]": {"target": "T1, Protein cereblon/Induced myeloid leukemia cell differentiation protein Mcl-1 (Homo sapiens) (UniProt Q07820+Q96SW2)", "T1 sequence (Q07820 whole entry, looked up, canonical isoform)": "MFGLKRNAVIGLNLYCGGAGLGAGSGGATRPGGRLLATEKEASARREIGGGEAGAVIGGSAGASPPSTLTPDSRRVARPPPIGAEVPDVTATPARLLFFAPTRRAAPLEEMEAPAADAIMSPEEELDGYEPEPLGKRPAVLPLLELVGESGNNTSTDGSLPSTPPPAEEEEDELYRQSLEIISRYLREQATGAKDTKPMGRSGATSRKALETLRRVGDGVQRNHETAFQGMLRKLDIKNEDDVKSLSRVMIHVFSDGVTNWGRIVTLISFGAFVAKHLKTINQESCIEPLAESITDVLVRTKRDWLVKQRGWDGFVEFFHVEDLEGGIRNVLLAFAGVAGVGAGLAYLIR", "T1 sequence (Q96SW2 whole entry, looked up, canonical isoform)": "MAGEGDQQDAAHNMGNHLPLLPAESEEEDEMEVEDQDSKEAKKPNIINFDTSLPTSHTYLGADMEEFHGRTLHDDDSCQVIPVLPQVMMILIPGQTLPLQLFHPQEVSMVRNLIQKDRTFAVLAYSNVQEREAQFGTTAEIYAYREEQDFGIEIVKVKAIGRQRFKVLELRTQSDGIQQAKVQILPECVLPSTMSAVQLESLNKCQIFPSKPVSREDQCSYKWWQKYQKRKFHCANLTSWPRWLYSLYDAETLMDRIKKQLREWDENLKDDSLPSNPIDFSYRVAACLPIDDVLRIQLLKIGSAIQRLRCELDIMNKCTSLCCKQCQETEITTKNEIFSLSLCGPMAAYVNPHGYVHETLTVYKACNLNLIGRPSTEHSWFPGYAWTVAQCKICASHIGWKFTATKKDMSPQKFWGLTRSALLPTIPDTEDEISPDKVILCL", "assay": "Protac activity at Cereblon/MCL1 in human OPM2 cells assessed as protein abundance at 25 nM after 48 hrs by immunoblot analysis relative to control", "type": "cell-based", "how_it_was_run": "(§1)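 OPM2 multiple myeloma cells, wild type or CRBN-knockout, were treated for 48 h with degrader or DMSO vehicle. MCL1 long and short isoforms were detected by immunoblot and levels compared with DMSO controls.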"}, "[2]": {"target": "T1, Protein cereblon/Induced myeloid leukemia cell differentiation protein Mcl-1 (Homo sapiens)", "assay": "Protac activity at Cereblon/MCL1 in human OPM2 cell lysate assessed as induction of MCL1 polyubiquitination incubated for 3 hrs by SDS-PAGE/immunoblot analysis", "type": "subcellular", "how_it_was_run": "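In vitro ubiquitinylation reactions; the target (MCL1 or BRD4) was then immunoprecipitated and the immunoprecipitate immunoblotted for ubiquitin.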"}, "[3]": {"target": "T2, Induced myeloid leukemia cell differentiation protein Mcl-1 (Homo sapiens, UniProt Q07820)", "T2 sequence (Q07820 whole entry)": "as the sequence (Q07820 whole entry, looked up, canonical isoform) above", "assay": "Binding affinity to His-tagged biotinylated human MCL1 by surface plasmon resonance method"}, "[4]": {"target": "T1, Protein cereblon/Induced myeloid leukemia cell differentiation protein Mcl-1 (Homo sapiens)", "assay": "Protac activity at Cereblon/MCL1 long isoform in wild type human OPM2 cells assessed as protein abundance at 50 nM after 48 hrs by immunoblot analysis relative to control", "type": "cell-based", "how_it_was_run": "as §1"}, "[5]": {"target": "T1, Protein cereblon/Induced myeloid leukemia cell differentiation protein Mcl-1 (Homo sapiens)", "assay": "Protac activity at Cereblon/MCL1 long isoform in wild type human OPM2 cells at 100 nM after 48 hrs by immunoblot analysis relative to control", "type": "cell-based", "how_it_was_run": "as §1"}, "[6]": {"target": "T1, Protein cereblon/Induced myeloid leukemia cell differentiation protein Mcl-1 (Homo sapiens)", "assay": "Protac activity at Cereblon/MCL1 long isoform in wild type human OPM2 cells at 250 nM after 48 hrs by immunoblot analysis relative to control", "type": "cell-based", "how_it_was_run": "as §1"}, "[7]": {"target": "T1, Protein cereblon/Induced myeloid leukemia cell differentiation protein Mcl-1 (Homo sapiens)", "assay": "Protac activity at Cereblon/MCL1 long isoform in wild type human OPM2 cells at 500 nM after 48 hrs by immunoblot analysis relative to control", "type": "cell-based", "how_it_was_run": "as §1"}, "[8]": {"target": "T1, Protein cereblon/Induced myeloid leukemia cell differentiation protein Mcl-1 (Homo sapiens)", "assay": "Protac activity at Cereblon/MCL1 short isoform in wild type human OPM2 cells assessed as MCL1 short isoform abundance at 250 nM after 48 hrs by immunoblot analysis relative to control", "type": "cell-based", "how_it_was_run": "(§2)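 OPM2 wild-type cells, run alongside the CRBN-/- line, were treated for 48 h with compound or DMSO. The MCL1 long and short isoforms were then measured by immunoblot against the DMSO control.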"}, "[9]": {"target": "T1, Protein cereblon/Induced myeloid leukemia cell differentiation protein Mcl-1 (Homo sapiens)", "assay": "Protac activity at Cereblon/MCL1 short isoform in wild type human OPM2 cells assessed as MCL1 short isoform abundance at 500 nM after 48 hrs by immunoblot analysis relative to control", "type": "cell-based", "how_it_was_run": "as §2"}, "[10]": {"target": "T2, Induced myeloid leukemia cell differentiation protein Mcl-1", "assay": "Induction of MCL1 long isoform degradation in CRBN-/- human OPM2 cells assessed as protein abundance at 50 nM after 48 hrs by immunoblot analysis relative to control", "type": "cell-based", "how_it_was_run": "as §1"}, "[11]": {"target": "T2, Induced myeloid leukemia cell differentiation protein Mcl-1", "assay": "Induction of MCL1 short isoform degradation in CRBN-/- human OPM2 cells assessed as protein abundance at 50 nM after 48 hrs by immunoblot analysis relative to control", "type": "cell-based", "how_it_was_run": "as §1"}, "OPM-2 [12]": {"tested_on": "OPM-2", "assay": "Induction of apoptosis in wild type human OPM2 cells assessed as cleaved caspase-3 at 100 nM after 24 hrs in presence of 1% FBS by immunoblot analysis (reference value: 91%)", "type": "functional"}, "OPM-2 [13]": {"tested_on": "OPM-2", "assay": "Induction of apoptosis in wild type human OPM2 cells assessed as cleaved caspase-3 at 250 nM after 24 hrs in presence of 1% FBS by immunoblot analysis (reference value: 92%)", "type": "functional"}, "OPM-2 [14]": {"tested_on": "OPM-2", "assay": "Induction of apoptosis in wild type human OPM2 cells assessed as cleaved caspase-3 at 500 nM after 24 hrs in presence of 1% FBS by immunoblot analysis (reference value: 80%)", "type": "functional"}, "[15]": {"target": "T1, Protein cereblon/Induced myeloid leukemia cell differentiation protein Mcl-1 (Homo sapiens)", "assay": "Protac activity at Cereblon/MCL1 long isoform in human OPM2 cells assessed as MCL1 long isoform level at 300 nM pre-incubated for 72 hrs followed by cycloheximide addition and measured after 60 mins by immunoblot analysis (reference value: 84%)", "type": "cell-based", "how_it_was_run": "(§3)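 Cycloheximide chase: cells were treated for 72 h with DMSO or degrader, with cycloheximide added for the final 30, 60 or 120 min. OPM2 and MM1.S cells were used, and wild-type OPM2 was compared with OPM2 CRBN-/- at 60 and 120 min. MCL1 was detected by immunoblot.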"}, "[16]": {"target": "T1, Protein cereblon/Induced myeloid leukemia cell differentiation protein Mcl-1 (Homo sapiens)", "assay": "Protac activity at Cereblon/MCL1 short isoform in human OPM2 cells assessed as MCL1 short isoform level at 300 nM pre-incubated for 72 hrs followed by cycloheximide addition and measured after 30 mins by immunoblot analysis (reference value: 100%)", "type": "cell-based", "how_it_was_run": "(§4)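 OPM2 or MM1.S cells were treated for 72 h with compound or DMSO. Cycloheximide was added for the final 30, 60 or 120 min. MCL1 was read by immunoblot and compared with DMSO-treated cells as a normal-turnover reference.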"}, "[17]": {"target": "T1, Protein cereblon/Induced myeloid leukemia cell differentiation protein Mcl-1 (Homo sapiens)", "assay": "Protac activity at Cereblon/MCL1 short isoform in human OPM2 cells assessed as MCL1 short isoform level at 300 nM pre-incubated for 72 hrs followed by cycloheximide addition and measured after 60 mins by immunoblot analysis (reference value: 49%)", "type": "cell-based", "how_it_was_run": "as §4"}, "[18]": {"target": "T1, Protein cereblon/Induced myeloid leukemia cell differentiation protein Mcl-1 (Homo sapiens)", "assay": "Protac activity at Cereblon/MCL1 short isoform in human OPM2 cells assessed as MCL1 short isoform level at 300 nM pre-incubated for 72 hrs followed by cycloheximide addition and measured after 120 mins by immunoblot analysis (reference value: 14%)", "type": "cell-based", "how_it_was_run": "as §4"}, "[19]": {"target": "T1, Protein cereblon/Induced myeloid leukemia cell differentiation protein Mcl-1 (Homo sapiens)", "assay": "Protac activity at Cereblon/MCL1 short isoform in human MM1S cells assessed as MCL1 short isoform level at 300 nM pre-incubated for 72 hrs followed by cycloheximide addition and measured after 30 mins by immunoblot analysis (reference value: 100%)", "type": "cell-based", "how_it_was_run": "as §3"}, "[20]": {"target": "T1, Protein cereblon/Induced myeloid leukemia cell differentiation protein Mcl-1 (Homo sapiens)", "assay": "Protac activity at Cereblon/MCL1 short isoform in human MM1S cells assessed as MCL1 short isoform level at 300 nM pre-incubated for 72 hrs followed by cycloheximide addition and measured after 60 mins by immunoblot analysis (reference value: 98%)", "type": "cell-based", "how_it_was_run": "as §4"}, "[21]": {"target": "T1, Protein cereblon/Induced myeloid leukemia cell differentiation protein Mcl-1 (Homo sapiens)", "assay": "Protac activity at Cereblon/MCL1 short isoform in wild type human OPM2 cells assessed as MCL1 short isoform level at 300 nM pre-incubated for 72 hrs followed by cycloheximide addition and measured after 60 mins by immunoblot analysis (reference value: 64%)", "type": "cell-based", "how_it_was_run": "(§5)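 OPM2 wild-type and OPM2 CRBN-/- cells were treated for 72 h with compound or DMSO, with cycloheximide present for the final 60 or 120 min. MCL1 was detected by immunoblot.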"}, "[22]": {"target": "T1, Protein cereblon/Induced myeloid leukemia cell differentiation protein Mcl-1 (Homo sapiens)", "assay": "Protac activity at Cereblon/MCL1 short isoform in wild type human OPM2 cells assessed as MCL1 short isoform level at 300 nM pre-incubated for 72 hrs followed by cycloheximide addition and measured after 120 mins by immunoblot analysis (reference value: 14%)", "type": "cell-based", "how_it_was_run": "as §5"}, "[23]": {"target": "T2, Induced myeloid leukemia cell differentiation protein Mcl-1", "assay": "Induction of MCL1 long isoform degradation in CRBN-/- human OPM2 cells assessed as protein abundance at 300 nM pre-incubated for 72 hrs followed by cycloheximide addition and measured after 60 mins by immunoblot analysis (reference value: 79%)", "type": "cell-based", "how_it_was_run": "as §3"}, "[24]": {"target": "T2, Induced myeloid leukemia cell differentiation protein Mcl-1", "assay": "Induction of MCL1 short isoform degradation in CRBN-/- human OPM2 cells assessed as protein abundance at 300 nM pre-incubated for 72 hrs followed by cycloheximide addition and measured after 120 mins by immunoblot analysis (reference value: 16%)", "type": "cell-based", "how_it_was_run": "as §3"}, "[25]": {"target": "T1, Protein cereblon/Induced myeloid leukemia cell differentiation protein Mcl-1 (Homo sapiens)", "assay": "Protac activity at Cereblon/MCL1 long isoform in human OPM2 cells assessed as MCL1 long isoform abundance at 250 nM after 24 hrs by immunoblot analysis relative to control", "type": "cell-based"}, "[26]": {"target": "T1, Protein cereblon/Induced myeloid leukemia cell differentiation protein Mcl-1 (Homo sapiens)", "assay": "Protac activity at Cereblon/MCL1 short isoform in human OPM2 cells assessed as MCL1 short isoform abundance at 50 nM after 24 hrs by immunoblot analysis relative to control", "type": "cell-based"}, "[27]": {"target": "T1, Protein cereblon/Induced myeloid leukemia cell differentiation protein Mcl-1 (Homo sapiens)", "assay": "Protac activity at Cereblon/MCL1 short isoform in human OPM2 cells assessed as MCL1 short isoform abundance at 250 nM after 24 hrs by immunoblot analysis relative to control", "type": "cell-based"}},
  "note": "Calls of active or inactive are those of the source. The rule behind the calls is not given here.",
  "data": [
    {"smiles": "Cc1nn(C)c(COc2ccc(N3CCN(S(=O)(=O)N(C)C)CC3)cc2)c1-c1cccc2c(CCCOc3cccc4ccccc34)c(C(=O)O)n(CCN3CCN(C(=O)COc4cccc5c4C(=O)N(C4CCC(=O)NC4=O)C5=O)CC3)c12", "note": "(configuration not stated)", "values": [
      {"measurement": "Activity", "setting": "[1]", "value": 89, "unit": "%"},
      {"measurement": "Activity", "setting": "[2]", "value": "Active"},
      {"measurement": "Kd", "setting": "[3]", "value": 0.03, "unit": "µM"},
      {"measurement": "Activity", "setting": "[4]", "value": 100, "unit": "%"},
      {"measurement": "Activity", "setting": "[5]", "value": 69, "unit": "%"},
      {"measurement": "Activity", "setting": "[6]", "value": 70, "unit": "%"},
      {"measurement": "Activity", "setting": "[7]", "value": 50, "unit": "%"},
      {"measurement": "Activity", "setting": "[8]", "value": 47, "unit": "%"},
      {"measurement": "Activity", "setting": "[9]", "value": 20, "unit": "%"},
      {"measurement": "Activity", "setting": "[10]", "value": 100, "unit": "%"},
      {"measurement": "Activity", "setting": "[11]", "value": 100, "unit": "%"},
      {"measurement": "Activity", "setting": "OPM-2 [12]", "value": 143, "unit": "%"},
      {"measurement": "Activity", "setting": "OPM-2 [13]", "value": 197, "unit": "%"},
      {"measurement": "Activity", "setting": "OPM-2 [14]", "value": 326, "unit": "%"},
      {"measurement": "Activity", "setting": "[15]", "value": 58, "unit": "%"},
      {"measurement": "Activity", "setting": "[16]", "value": 34, "unit": "%"},
      {"measurement": "Activity", "setting": "[17]", "value": 8, "unit": "%"},
      {"measurement": "Activity", "setting": "[18]", "value": 2, "unit": "%"},
      {"measurement": "Activity", "setting": "[19]", "value": 74, "unit": "%"},
      {"measurement": "Activity", "setting": "[20]", "value": 31, "unit": "%"},
      {"measurement": "Activity", "setting": "[21]", "value": 14, "unit": "%"},
      {"measurement": "Activity", "setting": "[22]", "value": 2, "unit": "%"},
      {"measurement": "Activity", "setting": "[23]", "value": 78, "unit": "%"},
      {"measurement": "Activity", "setting": "[24]", "value": 25, "unit": "%"},
      {"measurement": "Activity", "setting": "[25]", "value": 73, "unit": "%"},
      {"measurement": "Activity", "setting": "[26]", "value": 96, "unit": "%"},
      {"measurement": "Activity", "setting": "[27]", "value": 49, "unit": "%"}
    ]}
  ]
}
